# Active and inactive are the calls of the source.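 How the source made its calls: active means inhibition of at least 50% at 0.1 µM compound; inactive means inhibition below 50%.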
# Molecular target: Platelet-activating factor acetylhydrolase 2, cytoplasmic (Mus musculus) (UniProt Q8VDG7)
# Experiment: off-target mouse PAFAH2 activity blockade – cell lysate, gel-based competitive ABPP, fluorescence, selectivity assay for pPAFAH inhibitor project, late-stage follow-up (AID 588767)
# Conditions: BW5147 T-cell soluble proteome, FP-Rh, stronger effect = higher value
# Procedure, shortened: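 System – endogenous PAFAH2 within BW5147-derived murine T-cell soluble proteome · Probe or stimulus – Rhodamine-linked fluorophosphonate activity probe (FP-Rh), 1 µM final · Timing – compound pre-incubation 30 min and probe labelling 30 min, both 37 °C · Measured by – SDS-PAGE separation with in-gel rhodamine fluorescence scanning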
# Sequence of Platelet-activating factor acetylhydrolase 2, cytoplasmic (Mus musculus) (Q8VDG7 whole entry, looked up): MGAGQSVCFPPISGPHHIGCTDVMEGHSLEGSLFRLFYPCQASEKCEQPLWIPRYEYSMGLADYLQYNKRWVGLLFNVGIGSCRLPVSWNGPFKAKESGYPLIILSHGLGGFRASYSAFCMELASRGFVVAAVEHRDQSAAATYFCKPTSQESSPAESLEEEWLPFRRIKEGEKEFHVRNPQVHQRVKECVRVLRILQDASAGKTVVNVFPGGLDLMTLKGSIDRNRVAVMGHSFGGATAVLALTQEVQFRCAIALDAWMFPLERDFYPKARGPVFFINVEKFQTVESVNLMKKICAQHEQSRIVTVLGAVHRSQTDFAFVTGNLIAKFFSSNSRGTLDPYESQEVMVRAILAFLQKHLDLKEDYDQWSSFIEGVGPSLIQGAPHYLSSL
inhibition (at 0.1 µM),"inhibition (inhibition, at 1 µM)","inhibition (inhibition, at 10 µM)",Compound
0% (inactive),0%,0%,Cc1cc(N2CCN(C(=O)Oc3ccc(-c4ccccc4)cn3)CC2)c2ccccc2n1
100%,,,COc1ccc2cc(-c3cnn(C(=O)N4CCCC4)n3)ccc2c1

# Source: PubChem BioAssay AID588767 (The Scripps Research Institute Molecular Screening Center, 2011)
